Drawing on ChEMBL document CHEMBL4138156, “Indole and Benzimidazole Bichalcophenes: Synthesis, DNA Binding and Antiparasitic Activity” (Eur J Med Chem, 2018), this text covers Activity, ΔTm and selectivity ratio for 6 compounds.

Active and inactive are the calls of the source. The calls are words filed in the database; no cut-off is given here.

The nature of series [1]: Binding affinity to poly(dA).poly(dT) DNA minor groove (unknown origin) assessed as positive induced CD signal at DNA:compound molar ratio of 20:2 to 20:10 by CD spectra analysis. Format: nucleic-acid assay. Summed up:
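Poly(dA).poly(dT) at 20 μM was titrated with compound at 25 °C in 10 mM MES, 100 mM NaCl, 1 mM EDTA, pH 7.4. CD spectra were recorded at different compound-to-DNA ratios.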

The test system of series [2] is Poly(dA-dT)oligonucleotide. Description: Binding affinity to poly(dA-dT)n DNA (unknown origin) assessed as change in melting temperature at 0.3 molar ratio of compound:DNA by spectrophotometric analysis. Format: nucleic-acid assay. In outline:
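UV thermal melting of poly(dA-dT) in CAC 10 buffer (10 mM cacodylic acid, 1 mM EDTA, 100 mM NaCl, NaOH to pH 7.0) was run in 1 cm quartz cuvettes, ramping at 0.5 °C/min. DNA concentration was set from A260, with 0.3 mol compound per mol DNA and DNA alone as control. ΔTm was taken from the peak of the first-derivative (dA/dT) curves.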

The subject of series [3] is Trypanosoma brucei rhodesiense. Description: Antiprotozoal activity against bloodstream forms of Trypanosoma brucei rhodesiense STIB900 infected in NMR1 mouse at 5 mg/kg, ip administered daily for 4 consecutive days starting from day 3 to 6 post infection. Format: functional. In outline:
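STIB900 acute-stage mouse infection model for T. b. rhodesiense (mimics acute African sleeping sickness). Dosing was 4 × 5 mg/kg i.p. The outcome was scored as cure of infected mice.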

Series [4] is described as follows: Selectivity index, ratio of IC50 for rat L6 cells to IC50 for Plasmodium falciparum K1 infected in human erythrocytes. Format: toxicity, cell-based. The note with it: read-out: Ratio IC50. Summed up: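 Ratio of IC50 in cultured L6 rat myoblast cells (cytotoxicity) to IC50 in an in vitro viability assay against chloroquine-resistant P. falciparum strain K1. P. falciparum IC50 values are the average of duplicate determinations.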

In the case of `N=C(N)c1ccc2nc(-c3ccc(-c4ccc(C(=N)N)s4)s3)[nH]c2c1`, the result in series [1] was Active. The thermal shift (ΔTm) (in general, the change in melting temperature against a reference sample) in series [2] is greater than 30 °C.
On to `N=C(N)c1ccc2cc(-c3ccc(-c4ccc(C(=N)N)s4)s3)[nH]c2c1`, for which, in series [3], the outcome was inactive. Also, the outcome in series [1] was Active. In series [2], the thermal shift (ΔTm) is greater than 30 °C.
With `N=C(N)c1ccc2nc(-c3ccc(-c4ccc(C(=N)N)o4)o3)[nH]c2c1`, in series [1], the result was Active.
With `N=C(N)c1ccc2cc(-c3ccc(-c4ccc(C(=N)N)o4)o3)[nH]c2c1`, in series [4], the selectivity ratio amounted to 1000. Moreover, in series [3], the outcome was inactive. In series [1], the result was Active.
`N=C(N)c1ccc2cc(-c3ccc(-c4ccc(C(=N)N)s4)o3)[nH]c2c1`: the result in series [3] was inactive. Besides, in series [2], the ΔTm was greater than 30 °C.
`N=C(N)c1ccc2nc(-c3ccc(-c4ccc(C(=N)N)s4)o3)[nH]c2c1`: in series [1], the result was Active.
